{
  "source": "ChEMBL document CHEMBL4373733",
  "about": "“Reinvestigating the synthesis and efficacy of small benzimidazole derivatives as presequence protease enhancers” (Eur J Med Chem, 2019)",
  "key": {"[1]": {"target": "T1, Presequence protease, mitochondrial (Homo sapiens) (UniProt Q5JRX3)", "T1 sequence (whole entry)": "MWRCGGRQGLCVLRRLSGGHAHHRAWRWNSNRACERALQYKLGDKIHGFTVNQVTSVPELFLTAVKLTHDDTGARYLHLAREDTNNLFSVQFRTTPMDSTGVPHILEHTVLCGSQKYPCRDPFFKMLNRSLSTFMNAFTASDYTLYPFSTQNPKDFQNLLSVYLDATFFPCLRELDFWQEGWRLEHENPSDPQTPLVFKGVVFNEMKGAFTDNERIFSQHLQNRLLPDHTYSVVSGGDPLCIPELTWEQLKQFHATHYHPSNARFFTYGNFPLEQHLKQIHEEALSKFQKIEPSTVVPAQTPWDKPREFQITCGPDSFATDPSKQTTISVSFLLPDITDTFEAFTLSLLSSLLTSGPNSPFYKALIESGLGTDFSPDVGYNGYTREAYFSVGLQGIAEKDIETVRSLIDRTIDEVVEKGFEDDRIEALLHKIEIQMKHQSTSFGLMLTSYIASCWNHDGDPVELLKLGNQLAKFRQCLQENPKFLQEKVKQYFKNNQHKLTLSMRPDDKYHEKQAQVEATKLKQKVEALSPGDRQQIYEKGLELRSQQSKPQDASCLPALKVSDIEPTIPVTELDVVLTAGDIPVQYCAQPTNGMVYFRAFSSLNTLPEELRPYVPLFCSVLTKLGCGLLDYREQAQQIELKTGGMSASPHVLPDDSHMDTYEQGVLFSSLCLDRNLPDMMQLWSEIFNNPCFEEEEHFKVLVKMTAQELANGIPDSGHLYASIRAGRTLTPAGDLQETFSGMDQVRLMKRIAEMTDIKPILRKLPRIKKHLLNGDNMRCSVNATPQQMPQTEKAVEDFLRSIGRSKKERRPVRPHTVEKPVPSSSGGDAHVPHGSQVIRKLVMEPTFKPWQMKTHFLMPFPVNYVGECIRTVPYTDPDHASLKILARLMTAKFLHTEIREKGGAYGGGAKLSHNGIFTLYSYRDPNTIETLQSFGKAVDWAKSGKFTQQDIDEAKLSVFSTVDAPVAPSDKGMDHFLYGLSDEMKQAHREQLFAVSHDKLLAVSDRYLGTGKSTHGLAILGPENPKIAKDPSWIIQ", "assay": "Agonist activity at recombinant human N-terminal His6-tagged PreP expressed in Escherichia coli expression system assessed as increase in degradation of substrate V at 0.0001 to 10 uM measured every 30 sec for 10 mins by fluorometry", "summary_of_the_method": "(§1)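 hPreP expressed in E. coli at 25 °C (300μM IPTG, 16 h), purified by Ni-NTA, Source Q and Superdex 200, stored at −80 °C. Reaction: 0.1 μg (or 1 μg) hPreP in 20 mM HEPES pH 8.0, 10 mM MgCl₂, with substrate V (0.1 or 1.4 μg), 200 or 250 μl, room temperature (24–26 °C) or 37 °C. Fluorescence ex 320/em 405 nm. Degradation rate averaged over four independent experiments, mean ± SD.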"}, "[2]": {"substrate": "Nc1ccc([N+](=O)[O-])cc1/N=C/c1cc(Br)ccc1O", "assay": "(§2) Agonist activity at recombinant human N-terminal His6-tagged PreP expressed in Escherichia coli expression system assessed as increase in degradation of substrate V by measuring catalytic rate at 0.01 uM measured every 30 sec for 10 mins by fluorometry (reference value: 1.4 +/- 0.1 /min)", "summary_of_the_method": "as §1"}, "[3]": {"substrate": "O=[N+]([O-])c1ccc2nc(-c3cc(Br)ccc3O)n(Cc3cc(Br)ccc3O)c2c1", "assay": "as §2", "summary_of_the_method": "as §1"}, "[4]": {"substrate": "Nc1ccc([N+](=O)[O-])cc1/N=C/c1cc(Br)ccc1O", "assay": "(§3) Agonist activity at recombinant human N-terminal His6-tagged PreP expressed in Escherichia coli expression system assessed as increase in degradation of substrate V by measuring catalytic rate at 0.1 uM measured every 30 sec for 10 mins by fluorometry (reference value: 1.4 +/- 0.1 /min)", "summary_of_the_method": "as §1"}, "[5]": {"substrate": "O=[N+]([O-])c1ccc2nc(-c3cc(Br)ccc3O)n(Cc3cc(Br)ccc3O)c2c1", "assay": "as §3", "summary_of_the_method": "as §1"}, "[6]": {"substrate": "Nc1ccc([N+](=O)[O-])cc1/N=C/c1cc(Br)ccc1O", "assay": "(§4) Agonist activity at recombinant human N-terminal His6-tagged PreP expressed in Escherichia coli expression system assessed as increase in degradation of substrate V by measuring catalytic rate at 1 uM measured every 30 sec for 10 mins by fluorometry (reference value: 1.4 +/- 0.1 /min)", "summary_of_the_method": "as §1"}, "[7]": {"substrate": "O=[N+]([O-])c1ccc2nc(-c3cc(Br)ccc3O)n(Cc3cc(Br)ccc3O)c2c1", "assay": "as §4", "summary_of_the_method": "as §1"}, "[8]": {"substrate": "O=[N+]([O-])c1ccc2nc(-c3cc(Br)ccc3O)n(Cc3cc(Br)ccc3O)c2c1", "assay": "Agonist activity at recombinant human N-terminal His6-tagged PreP expressed in Escherichia coli expression system assessed as increase in degradation of substrate V by measuring catalytic rate at 10 uM measured every 30 sec for 10 mins by fluorometry (reference value: 1.4 +/- 0.1 /min)", "summary_of_the_method": "as §1"}, "[9]": {"target": "Presequence protease, mitochondrial (Homo sapiens) (UniProt Q5JRX3)", "assay": "Agonist activity at recombinant human N-terminal His6-tagged PreP expressed in Escherichia coli expression system assessed as increase in degradation of substrate V by measuring catalytic rate at 10 uM measured every 30 sec for 10 mins by fluorometry (reference value: 1.4 +/- 0.1 /min)"}},
  "note": "Calls of active or inactive are those of the source. The calls are words filed in the database; no cut-off is given here.",
  "data": [
    {"molecule": "O=[N+]([O-])c1ccc2nc(-c3cc(Br)ccc3O)n(Cc3cc(Br)ccc3O)c2c1", "values": [
      {"measurement": "Activity", "setting": "[1]", "result": "inactive"}
    ]},
    {"molecule": "O=[N+]([O-])c1ccc2[nH]c(-c3cc(Br)ccc3O)nc2c1", "values": [
      {"measurement": "Activity", "setting": "[1]", "result": "inactive"}
    ]},
    {"molecule": "Nc1ccc([N+](=O)[O-])cc1/N=C/c1cc(Br)ccc1O", "values": [
      {"measurement": "Activity", "setting": "[1]", "result": "inactive"}
    ]},
    {"molecule": "Presequence protease, mitochondrial (Homo sapiens), Q5JRX3 (protein) MWRCGGRQGLCVLRRLSGGHAHHRAWRWNSNRACERALQYKLGDKIHGFTVNQVTSVPELFLTAVKLTHDDTGARYLHLAREDTNNLFSVQFRTTPMDSTGVPHILEHTVLCGSQKYPCRDPFFKMLNRSLSTFMNAFTASDYTLYPFSTQNPKDFQNLLSVYLDATFFPCLRELDFWQEGWRLEHENPSDPQTPLVFKGVVFNEMKGAFTDNERIFSQHLQNRLLPDHTYSVVSGGDPLCIPELTWEQLKQFHATHYHPSNARFFTYGNFPLEQHLKQIHEEALSKFQKIEPSTVVPAQTPWDKPREFQITCGPDSFATDPSKQTTISVSFLLPDITDTFEAFTLSLLSSLLTSGPNSPFYKALIESGLGTDFSPDVGYNGYTREAYFSVGLQGIAEKDIETVRSLIDRTIDEVVEKGFEDDRIEALLHKIEIQMKHQSTSFGLMLTSYIASCWNHDGDPVELLKLGNQLAKFRQCLQENPKFLQEKVKQYFKNNQHKLTLSMRPDDKYHEKQAQVEATKLKQKVEALSPGDRQQIYEKGLELRSQQSKPQDASCLPALKVSDIEPTIPVTELDVVLTAGDIPVQYCAQPTNGMVYFRAFSSLNTLPEELRPYVPLFCSVLTKLGCGLLDYREQAQQIELKTGGMSASPHVLPDDSHMDTYEQGVLFSSLCLDRNLPDMMQLWSEIFNNPCFEEEEHFKVLVKMTAQELANGIPDSGHLYASIRAGRTLTPAGDLQETFSGMDQVRLMKRIAEMTDIKPILRKLPRIKKHLLNGDNMRCSVNATPQQMPQTEKAVEDFLRSIGRSKKERRPVRPHTVEKPVPSSSGGDAHVPHGSQVIRKLVMEPTFKPWQMKTHFLMPFPVNYVGECIRTVPYTDPDHASLKILARLMTAKFLHTEIREKGGAYGGGAKLSHNGIFTLYSYRDPNTIETLQSFGKAVDWAKSGKFTQQDIDEAKLSVFSTVDAPVAPSDKGMDHFLYGLSDEMKQAHREQLFAVSHDKLLAVSDRYLGTGKSTHGLAILGPENPKIAKDPSWIIQ", "values": [
      {"measurement": "kcat", "setting": "[2]", "result": 0.0233, "unit": "s⁻¹"},
      {"measurement": "kcat", "setting": "[3]", "result": 0.0183, "unit": "s⁻¹"},
      {"measurement": "kcat", "setting": "[4]", "result": 0.02, "unit": "s⁻¹"},
      {"measurement": "kcat", "setting": "[5]", "result": 0.02, "unit": "s⁻¹"},
      {"measurement": "kcat", "setting": "[6]", "result": 0.0217, "unit": "s⁻¹"},
      {"measurement": "kcat", "setting": "[7]", "result": 0.0217, "unit": "s⁻¹"},
      {"measurement": "kcat", "setting": "[8]", "result": 0.0233, "unit": "s⁻¹"},
      {"measurement": "kcat", "setting": "[9]", "result": 0.0217, "unit": "s⁻¹"}
    ]}
  ]
}
